In series [1] the test system is CCRF-CEM. In words: In vitro cytotoxicity against CCRF-CEM cells. The conditions noted are these: Homo sapiens. Format: functional, cell-based. In a few lines:
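CCRF-CEM cells were grown in culture for 72 h with compound. The value is the concentration that inhibited growth to 50% of control growth.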

Series [2] concerns Mus musculus. The series can be described thus: In vivo antitumor activity of compound against subaxillary implanted 6C3HED lymphosarcoma implanted in C3H mice at a dose of 300 mg/kg administered intraperitoneally daily for a period of 8 days. The conditions noted are these: ip, 192 h, route intraperitoneal. Format: functional. In a few lines: (§1)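 6C3HED lymphosarcoma was carried in C3H mice. Compound was dosed at the stated route and schedule for 8 days (daily, twice daily, or days 1, 3, 5, 7) and tumor growth inhibition was scored against controls. The table value is the lowest dose giving >80% inhibition, or the highest dose tested. Deaths per group were recorded.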

The subject of series [3] is Mus musculus. The series can be described thus: In vivo antitumor activity against subaxillary implanted 6C3HED lymphosarcoma implanted in C3H mice at a dose of 150 mg/kg administered perorally twice daily for a period of 8 days. Format: functional. The conditions noted are these: Mus musculus, 6C3HED, po, 192 h. Put shortly: as §1
For series [4], the system named is Mus musculus. The series can be described thus: In vivo antitumor activity against subaxillary implanted 6C3HED lymphosarcoma implanted in C3H mice at a dose of 300 mg/kg administered perorally twice daily for a period of 8 days. Format: functional. The conditions noted are these: 192 h, route oral. Put shortly:
as §1

Series [5] relates to Mus musculus. In words: (§2) Metabolic breakdown to the o-sulfate of p-chloroaniline (2-amino-5-chlorophenyl sulfate) by giving 100 mg/kg oral doses of the compound. Format: functional. Put shortly: (§3)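 Groups of two to four mice received single 100 mg/kg oral doses of each compound. Urine was pooled over 0-24 h, and the 2-amino-5-chlorophenyl sulfate excreted in 24 h per mouse was quantified as the marker of p-chloroaniline release.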

Series [6] is described as follows: as §2. Format: ADME, organism-based. Set-up: dose 100 mg/kg, route oral. The conditions noted are these: in vivo. In a few lines: as §3
Series [7] relates to Mus musculus. In words: In vivo antitumor activity against subaxillary implanted 6C3HED lymphosarcoma implanted in C3H mice at a dose of 300 mg/kg administered perorally daily for a period of 8 days. Format: functional. The conditions noted are these: 192 h, route oral. In a few lines: as §1
The test system of series [8] is Mus musculus. In words: In vivo antitumor activity of compound against subaxillary implanted 6C3HED lymphosarcoma implanted in C3H mice at a dose of 50 mg/kg administered perorally twice daily for a period of 8 days. Format: functional. The conditions noted are these: 192 h, route oral. In a few lines:
as §1

Series [9] relates to Mus musculus. In words: In vivo antitumor activity of compound against subaxillary implanted 6C3HED lymphosarcoma implanted in C3H mice at a dose of 150 mg/kg administered intraperitoneally daily for a period of 8 days. Format: functional. The conditions noted are these: ip, 192 h, route intraperitoneal. Put shortly: as §1
Series [10] concerns Mus musculus. The series can be described thus: In vivo antitumor activity of compound against subaxillary implanted 6C3HED lymphosarcoma implanted in C3H mice at a dose of 19 mg/kg administered perorally on days 1, 3, 5, 7. Format: functional. The note with it: route oral. In a few lines:
as §1

In series [11] the test system is Mus musculus. The series can be described thus: In vivo antitumor activity of compound against subaxillary implanted 6C3HED lymphosarcoma implanted in C3H mice at a dose of 75 mg/kg administered perorally twice daily for a period of 8 days. Format: functional. The note with it: 192 h, route oral. In a few lines: as §1
Series [12] relates to Mus musculus. In words: In vivo antitumor activity of compound against subaxillary implanted 6C3HED lymphosarcoma implanted in C3H mice at a dose of 25 mg/kg administered perorally twice daily for a period of 8 days. Format: functional. The note with it: 192 h, route oral. Put shortly:
as §1

Data on 24 compounds can be found in ChEMBL document CHEMBL1129963, “Sulfonimidamide analogs of oncolytic sulfonylureas” (J Med Chem, 1997).

Values after ≈ are worked out from the molar mass of the structure shown.

As for `CCCC[S+]([O-])(=NC(=O)Nc1ccc(Cl)cc1)NC` (stereo not drawn), in series [1], the IC50 was greater than 20 µg/mL. Besides, in series [2], 300 mg/kg produced 7% inhibition in vivo.

`CC(=O)N(C(=O)N=[S+]([O-])(c1ccc(C)cc1)N(C)C(C)=O)c1ccc(Cl)cc1` (stereo not drawn) came in with a 50% inhibitory concentration (IC50) in series [1] of 5.6 µg/mL (≈ 13.3 µM). 150 mg/kg produced 83% inhibition in vivo in series [3].

In series [1], `N[S+]([O-])(=NC(=O)Nc1ccc(Cl)cc1)c1ccccc1` (stereo not drawn) showed an IC50 greater than 20 µg/mL. The same compound came in with an inhibition in vivo at 300 mg/kg in [4] of 0%.

In series [5], `O=C(Nc1ccc(Cl)cc1)NS(=O)(=O)c1ccc2c(c1)CCC2` [SULOFENUR] yielded an Activity of 0.37 µM. The compound also showed an inhibition in vivo at 150 mg/kg in series [3] of 91%.

In [6], `Cc1ccc([S+](N)([O-])=NC(=O)Nc2ccc(Cl)cc2)cc1` (stereo in doubt; 14) showed an Activity of less than 0.2 µM. The IC50 in series [1] is greater than 20 µg/mL. For the same compound, the inhibition in vivo at 300 mg/kg in series [2] amounted to 98%; in series [7] it was 89%. This compound showed an inhibition in vivo at 50 mg/kg in [8] of 95%. In series [9], this compound registered an inhibition in vivo at 150 mg/kg of 92%.

For the compound `Cc1cc([S+](N)([O-])=NC(=O)Nc2ccc(Cl)cc2)cc(C)c1C` (stereo not drawn), the IC50 in series [1] was determined as 12.7 µg/mL (≈ 36.1 µM). Besides, in series [10], the inhibition in vivo at 19 mg/kg was found to be 95%.

With `Cc1ccc([S+](N)([O-])=NC(=O)Nc2ccccc2)cc1` (stereo not drawn), the IC50 in series [1] is greater than 20 µg/mL. The compound further displayed an inhibition in vivo at 150 mg/kg in series [3] of 0%.

In [1], `Cc1ccc([S+]([O-])(=NC(=O)Nc2ccc(Cl)cc2)NCC(C)C)cc1` (stereo not drawn) registered a concentration for half-maximal inhibition (IC50) of 0.7 µg/mL (≈ 1.84 µM). Moreover, the inhibition in vivo at 75 mg/kg in series [11] came to 85%.

With `N[S+]([O-])(=NC(=O)Nc1ccc(Cl)cc1)c1ccc(Br)cc1` (stereo not drawn), the IC50 in [1] was determined as 10.6 µg/mL (≈ 27.3 µM). Further, the inhibition in vivo at 150 mg/kg in series [3] is 89%.

Take `Cc1ccc(S(=O)(=O)NC(=O)Nc2ccc(Cl)cc2)cc1` [LY-181984]: the Activity in [5] amounted to 1.02 µM. This compound had an inhibition in vivo at 150 mg/kg in [3] of 93%.

`Cc1ccc(NC(=O)N=[S+](N)([O-])c2ccc(C)cc2)cc1` (stereo not drawn): the half-inhibitory concentration (IC50) in [1] was greater than 20 µg/mL. Besides, 300 mg/kg produced 40% inhibition in vivo in series [7].

`CCCCN(C(C)=O)[S+]([O-])(=NC(=O)N(C(C)=O)c1ccc(Cl)cc1)c1ccc(C)cc1` (stereo not drawn) showed an IC50 in [1] of 2.9 µg/mL (≈ 6.25 µM). Further, in series [4], testing at 300 mg/kg gave an inhibition in vivo of 10%.

For the compound `Cc1ccc([S+]([O-])(=NC(=O)Nc2ccc(Cl)cc2)Nc2ccccc2)cc1` (stereo not drawn), in [1], the IC50 was 7 µg/mL (≈ 17.5 µM). In series [7], this compound came in with an inhibition in vivo at 300 mg/kg of 5%.

The compound `CCCCNC(=O)N=[S+](N)([O-])c1ccc(C)cc1` (stereo not drawn) displayed an IC50 in series [1] greater than 20 µg/mL. This compound also returned an inhibition in vivo at 300 mg/kg in [2] of 12%.

In turn, `CN[S+]([O-])(=NC(=O)Nc1ccc(Cl)cc1)c1ccc2c(c1)CCC2` (stereo not drawn) showed a concentration for half-maximal inhibition (IC50) in series [1] of 10.8 µg/mL (≈ 29.7 µM). At 150 mg/kg the inhibition in vivo in [3] was 75%.

The compound `CCCCN(C(C)=O)[S+]([O-])(=NC(=O)Nc1ccc(Cl)cc1)c1ccc(C)cc1` (stereo not drawn) registered an IC50 in series [1] of 12.5 µg/mL (≈ 29.6 µM). The inhibition in vivo at 300 mg/kg in series [4] was 53%.

In [6], `N[S+]([O-])(=NC(=O)Nc1ccc(Cl)cc1)c1ccc2c(c1)CCC2` (stereo not drawn) displayed an Activity of less than 0.15 µM. Besides, in series [1], the 50% inhibitory concentration (IC50) was greater than 20 µg/mL. The compound further showed an inhibition in vivo at 150 mg/kg in series [9] of 86%.

In series [1], `Cc1ccc([S+]([O-])(=NC(=O)Nc2ccc(Cl)cc2)NCCCO)cc1` (stereo not drawn) yielded a concentration for half-maximal inhibition (IC50) greater than 20 µg/mL. Besides, testing at 300 mg/kg in [4] gave an inhibition in vivo of 89%.

In [1], `CC(C)(C)c1ccc([S+](N)([O-])=NC(=O)Nc2ccc(Cl)cc2)cc1` (stereo not drawn) had an IC50 of 1.7 µg/mL (≈ 4.65 µM). In [4], this compound gave an inhibition in vivo at 300 mg/kg of 11%.

The compound `COc1ccc(NC(=O)N=[S+](N)([O-])c2ccc(C)cc2)cc1` (stereo not drawn) returned an IC50 in [1] greater than 20 µg/mL. In series [4], at 300 mg/kg the inhibition in vivo was 0%.

For the compound `Cc1cc([S+](N)([O-])=NC(=O)Nc2ccc(Cl)cc2)cc(C)c1Cl` (stereo not drawn), in series [1], the IC50 was found to be 6.2 µg/mL (≈ 16.7 µM). The inhibition in vivo at 300 mg/kg in series [4] is 0%.

Consider `CCc1ccc([S+](N)([O-])=NC(=O)Nc2ccc(Cl)cc2)cc1` (stereo not drawn), for which the concentration for half-maximal inhibition (IC50) in [1] is greater than 20 µg/mL. Further, in series [12], 25 mg/kg produced 91% inhibition in vivo.

On to `Cc1ccc([S+](N)([O-])=NC(=O)Nc2ccc(Cl)c(Cl)c2)cc1` (stereo not drawn), for which the concentration for half-maximal inhibition (IC50) in series [1] is greater than 20 µg/mL. In [4], this compound gave an inhibition in vivo at 300 mg/kg of 14%.

The compound `Cc1ccc([S+](N)([O-])=NC(=O)Nc2ccc(O)cc2)cc1` (stereo not drawn) displayed a concentration for half-maximal inhibition (IC50) in series [1] greater than 20 µg/mL. The same compound returned an inhibition in vivo at 300 mg/kg in series [2] of 11%.
